Measurements reported in ChEMBL document CHEMBL1687733, “Topoisomerase I gene mutations at F270 in the large subunit and N184 in the small subunit contribute to the resistance mechanism of the unicellular parasite Leishmania donovani towards 3,3'-diindolylmethane” (Antimicrob Agents Chemother, 2009).
Activity calls are given as the source filed them.

Key:
Leishmania donovani [1] = test: Inhibition of recombinant drug-resistant Leishmania donovani LdDR50 topoisomerase 1b large subunit F270L mutant and small subunit N184S mutant-mediated relaxation of supercoiled pBluescript SK(+) DNA at up to 50 uM after 30 mins using ethidium bromide staining
Procedure, shortened: (§1)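 Reconstituted recombinant enzyme (30 fmol) with 90 fmol supercoiled pBluescript SK(+) DNA (3:1 DNA:enzyme), 30 min at 37°C with DIM (1–50 μM for fully mutant enzyme; 10 μM for single-site mutants); 4% DMSO vehicle control. Products on 1% agarose, ethidium bromide (0.5 μg/ml) stained; supercoiled monomer band quantified.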

Leishmania donovani [2] = test: Inhibition of recombinant drug-resistant Leishmania donovani LdDR50 topoisomerase 1b-mediated relaxation of supercoiled pBluescript SK(+) DNA at up to 50 uM after 30 mins using ethidium bromide staining; procedure, shortened: as §1
Leishmania donovani [3] = test: Antimicrobial activity against wild type Leishmania donovani AG83 transfected with drug-resistant Leishmania donovani LdDR50 topoisomerase 1 wild type large subunit and N184S mutant in small subunit assessed as inhibition of parasite growth at 20 uM after 24 hrs by MTT assay; format: functional; details: AG83, 24 h
Procedure, shortened: (§2)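 WT promastigotes transfected by electroporation with mutant large-subunit (pXG-HYG, hygromycin selection) and/or small-subunit (pXG-GFP2+, G418 selection) topoisomerase I genes. Grown with DIM 1–20 μM for 24 h; MTT read-out, growth as % of optical density of untreated WT parasites.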

Leishmania donovani [4] = test: Antimicrobial activity against wild type Leishmania donovani AG83 transfected with drug-resistant Leishmania donovani LdDR50 topoisomerase 1 K430N mutant in large subunit and N184S mutant in small subunit assessed as inhibition of parasite growth at 20 uM after 24 hrs by MTT assay; format: functional; details: AG83, 24 h; procedure, shortened: as §2
Leishmania donovani [5] = test: Antimicrobial activity against wild type Leishmania donovani AG83 assessed as inhibition of parasite growth after 24 hrs by MTT assay; format: functional, organism-based
Procedure, shortened: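 WT L. donovani promastigotes were harvested in exponential phase and seeded at 2 × 10^6 cells per well. They were exposed to DIM at 1, 5, 10, 15 and 20 μM, washed in PBS, and given MTT (10 μg/ml) for 4 h. Acidified isopropanol stop was followed by A570. Growth was expressed as % of the OD of untreated WT, from three experiments.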

DNA topoisomerase I = DNA topoisomerase I (Leishmania donovani (strain BPK282A1), UniProt E9BRC0, F270L/K430N); test: Binding affinity to recombinant drug-resistant Leishmania donovani LdDR50 topoisomerase 1b large subunit F270L, K430N mutant after 24 hrs by equilibrium dialysis method
Procedure, shortened: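 Recombinant His-tagged subunits expressed in E. coli BL21(DE3) pLysS, purified on Ni-NTA then phosphocellulose, reconstituted 1:1. Enzyme 200 μM with DIM 1–20 μM in 20 mM Tris-HCl pH 7.5, 50 mM NaCl, 10 mM MgCl2 for 30 min at 37°C, then dialysed (12–14 kDa cutoff) 24 h at 25°C. Free DIM measured by absorbance (ε 6.6 × 10^4 M−1); KD from saturation plot.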

[6] = system: T1, DNA topoisomerase I (Leishmania donovani (strain BPK282A1)), E9BRC0 [K430N]; test: Effect on recombinant drug-resistant Leishmania donovani LdDR50 topoisomerase 1b large subunit K430N mutant-mediated cleavage of 25-mer duplex oligonucleotide at 20 uM after 30 mins by PAGE analysis
T1 sequence (whole entry): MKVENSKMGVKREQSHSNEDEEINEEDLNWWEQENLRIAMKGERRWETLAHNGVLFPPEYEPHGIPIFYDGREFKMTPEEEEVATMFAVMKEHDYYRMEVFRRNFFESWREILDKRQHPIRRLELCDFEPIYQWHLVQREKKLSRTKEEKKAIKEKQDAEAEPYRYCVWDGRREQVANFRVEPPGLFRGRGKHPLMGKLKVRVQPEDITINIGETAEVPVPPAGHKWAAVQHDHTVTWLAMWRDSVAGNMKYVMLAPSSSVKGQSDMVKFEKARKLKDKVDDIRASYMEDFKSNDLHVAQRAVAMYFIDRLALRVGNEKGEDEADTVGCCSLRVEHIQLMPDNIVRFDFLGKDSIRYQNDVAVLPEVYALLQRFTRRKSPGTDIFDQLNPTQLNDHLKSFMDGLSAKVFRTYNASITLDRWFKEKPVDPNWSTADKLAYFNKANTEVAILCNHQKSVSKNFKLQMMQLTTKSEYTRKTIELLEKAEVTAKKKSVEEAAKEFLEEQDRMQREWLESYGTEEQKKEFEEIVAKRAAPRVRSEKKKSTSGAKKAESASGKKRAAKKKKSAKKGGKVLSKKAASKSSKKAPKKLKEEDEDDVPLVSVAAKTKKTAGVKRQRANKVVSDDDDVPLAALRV
Procedure, shortened: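 5′-32P-labelled 25-mer duplex (10 nM) incubated with reconstituted mutant enzyme (0.2 μM, 20-fold molar excess) and DIM 5–20 μM for 30 min (Methods 37°C; legend 23°C). Stopped with SDS, trypsin-treated, resolved on 12% denaturing polyacrylamide-urea gel; cleaved 12-mer detected by autoradiography.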

Chain of DNA topoisomerase I (E9BRC0 whole entry F270L/K430N): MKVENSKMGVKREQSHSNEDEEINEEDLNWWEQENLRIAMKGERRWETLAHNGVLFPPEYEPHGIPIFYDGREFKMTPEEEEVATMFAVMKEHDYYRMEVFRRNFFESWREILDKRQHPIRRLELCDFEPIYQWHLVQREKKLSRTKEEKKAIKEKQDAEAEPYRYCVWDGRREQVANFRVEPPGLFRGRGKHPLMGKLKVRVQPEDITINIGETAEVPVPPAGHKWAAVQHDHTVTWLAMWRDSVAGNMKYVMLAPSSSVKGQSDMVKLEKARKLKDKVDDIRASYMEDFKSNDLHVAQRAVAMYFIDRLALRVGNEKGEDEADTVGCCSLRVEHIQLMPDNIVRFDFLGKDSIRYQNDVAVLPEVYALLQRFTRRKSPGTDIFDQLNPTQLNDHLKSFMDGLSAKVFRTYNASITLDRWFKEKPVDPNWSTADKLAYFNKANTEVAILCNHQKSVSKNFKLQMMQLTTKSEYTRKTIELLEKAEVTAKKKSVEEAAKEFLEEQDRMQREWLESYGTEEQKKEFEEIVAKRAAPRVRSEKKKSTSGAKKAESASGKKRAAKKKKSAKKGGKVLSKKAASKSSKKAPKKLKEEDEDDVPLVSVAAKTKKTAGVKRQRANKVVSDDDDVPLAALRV

c1ccc2c(Cc3c[nH]c4ccccc34)c[nH]c2c1 [ARUNDINE]
inhibition (Leishmania donovani [1]): inactive | inhibition (Leishmania donovani [2]): inactive | inhibition at 20 µM (Leishmania donovani [3]): 91% | inhibition at 20 µM (Leishmania donovani [4]): 86% | inhibition (Leishmania donovani [5]): Dose-dependent effect | IC50 (Leishmania donovani [5]; AG83, 24 h): 1.25 µM | Kd (DNA topoisomerase I): 760 µM | Activity [6]: Active
